Assay results gathered from unrelated publications.
Target: Protein kinase C iota type (PRKCI, Homo sapiens, UniProt P41743)
Residues used in one study (P41743 1-596): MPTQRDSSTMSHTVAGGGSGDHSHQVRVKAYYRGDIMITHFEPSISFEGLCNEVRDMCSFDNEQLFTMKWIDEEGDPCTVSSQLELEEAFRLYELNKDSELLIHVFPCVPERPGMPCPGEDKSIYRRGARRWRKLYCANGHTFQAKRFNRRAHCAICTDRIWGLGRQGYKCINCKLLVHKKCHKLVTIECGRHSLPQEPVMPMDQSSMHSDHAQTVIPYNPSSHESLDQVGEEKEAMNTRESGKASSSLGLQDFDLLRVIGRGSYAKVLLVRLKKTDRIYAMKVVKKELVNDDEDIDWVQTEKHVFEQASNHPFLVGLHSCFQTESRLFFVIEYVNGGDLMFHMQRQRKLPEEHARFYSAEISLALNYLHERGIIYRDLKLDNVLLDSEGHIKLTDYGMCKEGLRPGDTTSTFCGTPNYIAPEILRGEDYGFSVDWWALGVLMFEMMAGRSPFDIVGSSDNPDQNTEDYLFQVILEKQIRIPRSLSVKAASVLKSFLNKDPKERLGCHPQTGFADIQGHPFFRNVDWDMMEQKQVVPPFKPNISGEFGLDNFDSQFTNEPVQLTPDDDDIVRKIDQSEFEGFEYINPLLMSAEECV

The remaining binding of `C[C@H](c1cccc(C#N)c1)n1cc(Cl)cc(C(N)=O)c1=N` is reported as 100% (cell-free assay; competition with immobilised ligand; 1 µM).
For `CCCOc1ccc(OC)c(F)c1C(=O)c1ccc(C(=O)N[C@@H]2CNC[C@H]2NC(=O)c2ccc3[nH]ncc3c2)cc1`, the remaining activity was 89% (enzyme activity; inhibitor; 10 µM).
`COc1cccc2c(NCc3ccccc3)nc(-n3c(N)nc4ccccc43)nc12` gave an inhibition of -13.3% (target engagement in cells; inhibitor; chemoproteomics; 20 mM).
`CO[C@@H](C)c1c(Nc2ccc([C@@H](N(C)C(=O)C3CCS(=O)(=O)CC3)C(F)(F)F)cc2)cnc2cc(Cl)nn12` has a remaining binding of 76% (cell-free assay; competition with immobilised ligand; 1 µM).
`Cc1ccc(NC(=O)c2ccc(C)c(C(F)(F)F)c2)cc1C#Cc1nn(C2CCC(O)CC2)c2ncnc(N)c12` (stereo not drawn) gave a remaining signal of 91% (cell-free assay; 10 µM).
For `CC(C)(O)[C@H]1CC[C@H](Nc2ccc3ncc(-c4cccc(C(F)(F)F)c4)n3n2)CC1`, the remaining activity was 128% (enzyme activity; inhibitor; 1 µM).
`CN(C)C1CCN(CC#Cc2nn(C3CCCC3)c3nc(NCc4ccccc4)ncc23)C1` (stereo not drawn) gave an inhibition of 6% (enzyme activity; inhibitor; FRET; 10 µM).
With `COc1cc(Cl)c(C(=O)N[C@@H](CN[C@H]2CC[C@@H](N)CC2)Cc2ccc(C#N)cc2)cc1-c1ccc(CN[C@H](C)c2ccc(C)cc2)o1` the remaining activity was 96% (enzyme activity; inhibitor; 1 µM).
For `Cc1ccc(C(=O)Nc2ccc(CN3CCN(C)CC3)c(C(F)(F)F)c2)cc1C#Cc1cnc2cccnn12`, the remaining activity was 85% (enzyme activity; 23.5 nM).
With `Cc1sc(C(=O)NC2COC2)cc1-n1cc(NC(=O)Nc2c(F)cccc2Cl)cn1` the remaining activity was 90.8% (enzyme activity; inhibitor; 10 µM).
`CNCc1ccc(-c2cc(-c3nc(-c4ccc(S(=O)(=O)C(C)C)cc4)cnc3N)on2)cc1` has an inhibition of 1% (enzyme activity; inhibitor; 2 µM).
The inhibition of `Cc1ccc(-n2nc(C(C)(C)C)cc2NC(=O)Nc2ccc(OCCN3CCOCC3)c3ccccc23)cc1` is reported as 3% (enzyme activity; inhibitor; 10 µM).
With `CC(C)(O)c1cncc(-c2nc3ccc(F)cc3n2C2CC2)c1` the remaining binding was 89% (cell-free assay; competition with immobilised ligand; 1 µM).
With `CN1CC(Oc2cnc(C#N)cc2-c2ccn3nc(NC(=O)C4CC4)cc3c2)C1` the inhibition was -8% (enzyme activity; inhibitor; 1 µM).
`C[C@@H]1CN(c2cc(-c3nn(C)c4ccc(OC5(C)CC5)cc34)ncn2)C[C@H](C)O1` has a remaining binding of 100% (cell-free assay; competition with immobilised ligand; 1 µM).
`CCN(CC)CCNC(=O)c1c(C)[nH]c(/C=C2\C(=O)Nc3ccc(F)cc32)c1C` gave an inhibition of 3% (enzyme activity; inhibitor; 0.3 µM).
`N#CCCc1ccc2c(c1)-c1[nH]c3ccc([N+](=O)[O-])cc3c1CC(=O)N2` gave a remaining signal of 65.3% (cell-free assay; 0.5 µM).
`COc1cc2ncnc(Nc3ccc(Oc4ccccc4)cc3C)c2cc1OC` gave an inhibition of 3% (enzyme activity; inhibitor; 1 µM).
`COc1cc(-c2cc(-c3ccc(N4CCNCC4)cc3)cnc2C)cc(OC)c1OC` gave an inhibition of 18% (enzyme activity; inhibitor; 1 µM).
With `Nc1c(C(=O)NCc2ccc(C(=O)NCCCC3CCCCC3)cc2)cnn1-c1ccccc1` the remaining binding was 97% (cell-free assay; competition with immobilised ligand; 0.1 µM).
With `Cc1ccc(C(=O)NCc2ccsc2)cc1C#Cc1cn(C(C)C)c2ncnc(N)c12` the activity vs control was 96% (enzyme activity; inhibitor; 1 µM).
`COc1ccc2cc(OCC3(C(=O)O)CN(C(=O)c4ccc(F)cc4)C3)ccc2c1` has a remaining binding of 100% (cell-free assay; competition with immobilised ligand; 1 µM).
For `N[C@@H]1CCN(c2nccc(-c3cnn4ncccc34)n2)C1`, the remaining binding was 33% (binding; 1 µM).
`COc1cccc(CNC(=O)c2nc3scc(COCc4ccc(C(=O)O)cc4)c3c(=O)[nH]2)c1` has a remaining binding of 100% (cell-free assay; competition with immobilised ligand; 1 µM).
`Cc1ccc(Nc2nccc(N(C)c3ccc4c(C)n(C)nc4c3)n2)cc1S(N)(=O)=O` has a remaining activity of 96.1% (enzyme activity; 0.5 µM).
For `CCC(=O)N[C@@H]1CC[C@H](C(=O)N(C)c2ccc(-c3nc4ccccc4o3)cc2)C1`, the remaining binding was 84% (cell-free assay; competition with immobilised ligand; 1 µM).
The remaining activity of `CC(C)(C)c1nc(-c2cccc(NS(=O)(=O)c3c(F)cccc3F)c2F)c(-c2ccnc(N)n2)s1` is reported as 100% (enzyme activity; inhibitor; radiometric; 1 µM).
